The test system of series [1] is Leishmania donovani axenic amastigotes (strain MHOM/ET/67/L82). Nature of the series: L. donovani axenic amastigotes resazurin assay. It is filed as cell-based. (The colour change of resazurin is a common sign of viable cells or microbes.)
In series [2] the test system is bacteria, fungi, and cancer cells. The settings on record: cited from earlier work.
The test system of series [3] is T. brucei. The settings on record: cited from earlier work.
Series [4] relates to T. brucei. The following applies: cited from earlier work. The source holds these as a separate data set.
The subject of series [5] is Trypanosoma cruzi (Tulahuen strain C2C4). In words: T. cruzi assay in L6 cells. The settings on record: read-out: T. cruzi; intracellular. It is filed as cell-based.
The subject of series [6] is T. b. brucei bloodstream forms. In words: TMRE mitochondrial membrane potential assay. The class given is cell-based. Put shortly:
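The mitochondrial membrane potential of bloodstream-form T. b. brucei (NYsm) was quantified with the potential-sensitive dye TMRE, before and after test compound treatment. TMRE fluorescence was expressed relative to control parasites. CCCP served as positive control.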

In series [7] the test system is T. b. brucei bloodstream forms. Nature of the series: MitoTracker fluorescence microscopy. The class given is cell-based. The settings on record: 24 h treatment; 4 and 5 at 40 nM final concentration. A digest of the protocol: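 Bloodstream-form T. b. brucei (NYsm strain) were exposed to test compound for 24 h, some at 40 nM final concentration. Cells were then incubated with the mitochondrial membrane potential-dependent dye MitoTracker, co-stained with DAPI and anti-ATOM40, and examined by fluorescence microscopy with DIC imaging. Untreated parasites were stained in parallel.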

For series [8] the following is noted: mice; cited from earlier work.
For the next series, the system named is Trypanosoma brucei. The following applies: read-out: IC50 Trypanosoma brucei; cited from earlier work.
Series [9] concerns Leishmania donovani intracellular amastigotes. Nature of the series: L. donovani intracellular amastigotes in macrophages. It is filed as cell-based. The settings on record: read-out: L. donovani. Macrophage, mouse peritoneal macrophages.
Another series concerns Plasmodium falciparum. The settings on record: read-out: IC50 Plasmodium falciparum; cited from earlier work.
Series [10] has as its system T. b. brucei 427 bloodstream forms. In words: T. b. brucei bloodstream form resazurin IC50 assay. It is filed as cell-based. The settings on record: read-out: activity on T. b. brucei; 72 h exposure.
[11] abbreviates: read-out: L. donovani. axenic amastigotes, range in parentheses.

Where two headings read alike, the source gives them in different places. *1 amine or outer side, *2 acyl side, *3 side chain or, on linkers, in order; H or OH if unused. Where a SMILES comes first, the peptide text is derived from it. [ ]: non-standard residue; d: D form. The star is where a group is joined. X1 = CCC(=O)C[C@H](O)C[C@@H](C)C[C@H](N[*:1])C(=O)[*:2]; Hexenoyl(2E,4S-Me) = CC[C@H](C)/C=C/C(=O)*; Leu(3R-OH) = CC(C)[C@@H](O)[C@H](N)C(=O)O; NH((S)CH(Me)CH2NMe2) = C[C@@H](CN(C)C)N*; Pro(4S-Me) = C[C@@H]1CN[C@H](C(=O)O)C1; NH(1-CH2NMe2-cBu) = CN(C)CC1(N*)CCC1; Oxazole4CO(2-Me) = Cc1nc(C(=O)*)co1; hCha = N[C@@H](CCC1CCCCC1)C(=O)O; NMeL = CN[C@@H](CC(C)C)C(=O)O; Aib = CC(C)(N)C(=O)O; βAla = NCCC(=O)O

For `CCCCCCCCCCCCCCCCOP(=O)([O-])OCC[N+](C)(C)C` [miltefosine], the IC50 in series [1] (Leishmania donovani, read-out: L. donovani. axenic amastigotes [nM]) was found to be 483 nM.
As for leucinostatin Y, the “activity compared with leucinostatin A” value in [2] is “far less active”.
As for leucinostatin B [leucinostatin B (1 b)], the “mean duration of survival compared to untreated mice” value in the series with T. brucei [3] (4×0.3 mg kg^−1 ip) is “slightly increased”. Further, the results for the mice cured entry in the series with T. brucei [3] (4×0.3 mg kg^−1 ip) and with T. brucei [3] (4×1.0 mg kg^−1 ip) were “no mice were cured” and “one of 4 mice was cured”, respectively. Further, in the series with T. brucei [3] (4×1.0 mg kg^−1 ip, untreated 11.3 days), the “mean duration of survival” value is 28 days. Besides, the curative effect result in the series with T. brucei [4] (4×0.3 mg kg^−1 ip) and in the series with T. brucei [4] (4×1.0 mg kg^−1 ip) was “curative effects” throughout.
On to `Cc1nc(C(=O)N2CCC[C@H]2C(=O)N[C@@H](CCC2CCCCC2)C(=O)N[C@@H](CC(C)C)C(=O)NC(C)(C)C(=O)N[C@@H](CC(C)C)C(=O)N(C)[C@@H](CC(C)C)C(=O)NC(C)(C)C(=O)NC(C)(C)C(=O)NCCC(=O)NC2(CN(C)C)CCC2)co1` [Compound 3] ({Oxazole4CO(2-Me)}-P[hCha]L[Aib]L[NMeL][Aib][Aib][βAla]-{NH(1-CH2NMe2-cBu)}), for which the figures for the IC50 in series [5] and in series [1] (setting [11]) were over 2000 nM and 9260 nM, respectively. Moreover, the “TMRE fluorescence relative to control parasites” value in series [6] is given as “no changes”. In addition, the MitoTracker mitochondrial staining result in [7] is on record as “no changes”.
In the case of `CCC(=O)C[C@H](O)C[C@@H](C)C[C@H](NC(=O)[C@@H]1C[C@H](C)CN1C(=O)/C=C/[C@@H](C)CC)C(=O)N[C@H](C(=O)NC(C)(C)C(=O)N[C@@H](CC(C)C)C(=O)N[C@@H](CC(C)C)C(=O)NC(C)(C)C(=O)NC(C)(C)C(=O)NCCC(=O)N[C@@H](C)CN(C)C)[C@H](O)C(C)C` [leucinostatin A (1 a), leucinostatin A] ({Hexenoyl(2E,4S-Me)}-[Pro(4S-Me)][X1][Leu(3R-OH)][Aib]LL[Aib][Aib][βAla]-{NH((S)CH(Me)CH2NMe2)}), the IC50 was 23 nM in series [5]; 2.8 nM in the series with Trypanosoma brucei; 9.8 nM in series [9]; 1.05 nM in series [1] (setting [11]); 0.4 to 0.9 nM with Plasmodium falciparum; 0.4 nM in series [10]. Further, the “ip LD50” value in series [8] was 1.1 mg/kg. Moreover, the “TMRE fluorescence relative to control parasites” value in [6] is given as “concentration‐dependent decrease”.

The values above are taken from PMC8360131 (Angewandte Chemie (International Ed. in English), 2021).
